This passage reports IC50 results from ChEMBL document CHEMBL4257580, “Tanshinone-IIA-Based Analogues of Imidazole Alkaloid Act as Potent Inhibitors To Block Breast Cancer Invasion and Metastasis in Vivo” (J Med Chem, 2018).

Some results are limits rather than exact numbers.

One assay relates to MDA-MB-231. Briefly: Antiproliferative activity against human MDA-MB-231 cells after 72 hrs by MTT assay. The assay is classed as functional, cell-based. The conditions noted are these: MDA-MB-231, 72 h. In a few lines:
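MDA-MB-231 cells grown in DMEM with 10% FBS and penicillin/streptomycin at 37 °C under 5% CO2. Seeded at 5×10^3 cells/well for 24 h, then exposed to compound across a concentration range for 72 h. MTT (5 mg/mL in PBS) added for 5 h, formazan dissolved in DMSO, absorbance read at 570 nm. Three repeats.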
A general note: Tetrazolium assays rely on reduction of a dye to a coloured formazan, in cell work by metabolically active cells.

For another assay, the system named is HeLa. Briefly: Antiproliferative activity against human HeLa cells after 72 hrs by MTT assay. In kind it is functional, cell-based. In outline:
(§1)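 A549, HeLa, HepG2 and normal liver L02 cells kept in DMEM with 10% FBS at 37 °C under 5% CO2. Plated at 5×10^3 cells/well for 24 h, then treated with graded concentrations for 72 h. Viability measured by MTT reduction (5 h), formazan dissolved in DMSO and read at 570 nm. Three repeats.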

The subject of a further assay is HepG2. Briefly: Antiproliferative activity against human HepG2 cells after 72 hrs by MTT assay. In kind it is functional, cell-based. The conditions noted are these: HepG2, 72 h. In outline: as §1
Another assay has as its system A549. Briefly: Antiproliferative activity against human A549 cells after 72 hrs by MTT assay. The assay is classed as functional, cell-based. The conditions noted are these: A549, 72 h. In a few lines: as §1
The next assay has as its system L02. Briefly: Antiproliferative activity against human L02 cells after 72 hrs by MTT assay. Particulars: L02, 72 h. The assay is classed as cell-based. In a few lines: as §1

The IC50 is the concentration needed to halve the response being measured. Read a low IC50 as greater potency in that assay. On to `Cc1coc2c3ccc4c(c3c3[nH]c(-c5cccc([N+](=O)[O-])c5)nc3c12)CCCC4(C)C`, for which the half-maximal inhibitory concentration (IC50) with MDA-MB-231 is 48.8 µM; in the assay with HeLa it was more than 300 µM; in the assay on HepG2, 33.9 µM; in the assay on A549, 63.7 µM; with L02, more than 300 µM.
Consider `Cc1coc2c3ccc4c(c3c3[nH]c(-c5ccc([N+](=O)[O-])cc5)nc3c12)CCCC4(C)C`, for which the IC50 in the assay with MDA-MB-231 was 30.7 µM; in the assay on HeLa, 157 µM; in the assay on HepG2, 31 µM; in the assay with A549, 24.9 µM; in the assay on L02, more than 300 µM.
On to `Cc1coc2c3ccc4c(c3c3[nH]c(-c5ccccc5C(F)(F)F)nc3c12)CCCC4(C)C`, for which the half-inhibitory concentration (IC50) was found to be 23.8 µM in the assay on MDA-MB-231; 61 µM in the assay with HeLa; 38.4 µM in the assay with HepG2; 25.6 µM in the assay with A549; 93.9 µM in the assay with L02.
For `Cc1coc2c3ccc4c(c3c3[nH]c(-c5cccc(O)c5)nc3c12)CCCC4(C)C` the same measures were 25.5 µM, 52.6 µM, 37.1 µM, 18.4 µM and 32.9 µM.
For `Cc1coc2c3ccc4c(c3c3[nH]c(-c5cccc(C(F)(F)F)c5)nc3c12)CCCC4(C)C` the same measures were 52.7 µM, 68.8 µM, 43.8 µM, 31.4 µM and 54.5 µM.
Regarding `COc1ccc(-c2nc3c([nH]2)c2c4c(ccc2c2occ(C)c32)C(C)(C)CCC4)cc1`, the IC50 in the assay with MDA-MB-231 turned out to be 21.1 µM; with HeLa, 62 µM; in the assay on HepG2, 13.9 µM; in the assay on A549, 35.3 µM; in the assay with L02, 84 µM.
In the case of `Cc1coc2c1C(=O)C(=O)c1c-2ccc2c1CCCC2(C)C` [TANSHINONE IIA], the concentration for half-maximal inhibition (IC50) came to 116 µM in the assay on MDA-MB-231; 193 µM with HeLa; 65.7 µM with HepG2; 53.2 µM in the assay with A549; 78.5 µM with L02.
For `COc1ccccc1-c1nc2c([nH]1)c1c3c(ccc1c1occ(C)c21)C(C)(C)CCC3` the same measures were 110 µM, more than 300 µM, 126 µM, 45.9 µM and 86.8 µM.
`COc1cccc(-c2nc3c([nH]2)c2c4c(ccc2c2occ(C)c32)C(C)(C)CCC4)c1`: the IC50 in the assay with MDA-MB-231 is 52.3 µM; in the assay on HeLa, 67.8 µM; with HepG2 it was 28.4 µM; in the assay on A549 it was 40.1 µM; in the assay with L02 it was more than 300 µM.
For `Cc1coc2c3ccc4c(c3c3[nH]c(-c5ccc(C(F)(F)F)cc5)nc3c12)CCCC4(C)C` the same measures were 44.3 µM, 65.3 µM, 25.2 µM, 48.8 µM and 30.7 µM.
For the compound `Cc1coc2c3ccc4c(c3c3[nH]c(-c5ccccc5O)nc3c12)CCCC4(C)C`, the IC50 is 20.2 µM in the assay with MDA-MB-231; 84.3 µM in the assay with HeLa; 26.3 µM in the assay on HepG2; 4.9 µM with A549; 51.9 µM in the assay with L02.
For `Cc1coc2c3ccc4c(c3c3[nH]c(-c5ccccc5[N+](=O)[O-])nc3c12)CCCC4(C)C` the same measures were 23.6 µM, 115 µM, 24.8 µM, 203 µM and more than 300 µM.
For `COc1cccc2c1C(=O)c1c(O)c3c(c(O)c1C2=O)C[C@@](O)(C(=O)CO)C[C@@H]3O[C@H]1C[C@H](N)[C@H](O)[C@H](C)O1` [DOXORUBICIN] the same measures were 8.53 µM, 8.66 µM, 4.3 µM, 3.4 µM and 3.6 µM.
